Source: ChEMBL document CHEMBL3393009 (J Med Chem, 2015)
Active and inactive are the calls of the source. The rule behind the calls is not given here.

Experiments:
[1] = Cmax in rat at 5 mg/kg, po; type: ADME, organism-based; parameters: dose 5 mg/kg, route oral; conditions: in vivo
[2] = Tmax in rat at 5 mg/kg, po; type: ADME, organism-based; parameters: dose 5 mg/kg, route oral; conditions: in vivo
[3] = AUC in rat at 5 mg/kg, po; type: ADME, organism-based; parameters: dose 5 mg/kg, route oral; conditions: plasma
[4] = Half life in rat at 5 mg/kg, po; type: ADME, organism-based; parameters: dose 5 mg/kg, route oral; conditions: in vivo
[5] = Oral bioavailability in rat at 5 mg/kg; type: ADME, organism-based; conditions: in vivo
[6] = Half life in non-human primate at 5 mg/kg, po; type: ADME, organism-based; parameters: dose 5 mg/kg, route oral; conditions: monkey, in vivo
[7] = tested on: Mus musculus; assay: Inhibition of wild type LRRK2 […] phosphorylation in BAC-transgenic C57BL/6J mouse brain at 3 to 100 mg/kg, sc measured after 90 mins post dose; type: functional; conditions: dose mg/kg 3-100; route subcutaneous
Procedure, shortened: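 Mice given compound subcutaneously in 10% NMP/20% SBECD vehicle: four-month-old C57BL/6J (wild type) or seven-month-old LRRK2 BAC-Tg G2019S. Tissues collected 90 min after dose. pS935, and pS1292 (custom antibody) in transgenic brain, read by Western blot of brain/kidney lysates against vehicle controls. Mean ± SEM.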

[8] = tested on: Mus musculus; assay: Effect on total LRRK2 protein level in BAC-transgenic C57BL/6J mouse kidney at 3 to 100 mg/kg, sc measured after 90 mins post dose; type: ADME, organism-based; parameters: dose 3-100 mg/kg, route subcutaneous; conditions: in vivo, 1.5 h
[9] = tested on: Mus musculus; assay: Effect on total LRRK2 protein level in BAC-transgenic C57BL/6J mouse brain at 3 to 100 mg/kg, sc measured after 90 mins post dose; type: ADME, organism-based; parameters: dose 3-100 mg/kg, route subcutaneous; conditions: in vivo, 1.5 h
[10] = tested on: Rattus norvegicus; assay: Inhibition of LRRK2 […] phosphorylation in Wistar Han rat brain at 6 to 60 mg/kg, po bid for 14 days; type: functional; conditions: dose mg/kg 6-60
[11] = tested on: Rattus norvegicus; assay: Toxicity in Wistar Han rat assessed as changes in food consumption at 6 to 60 mg/kg, po bid for 14 days; type: organism-based; parameters: dose 6-60 mg/kg, route oral; conditions: in vivo, 336 h
Procedure, shortened: (§1)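 Wistar Han rats (200–300 g, 8–11 weeks) dosed by oral gavage twice daily for 14 days. Vehicle: 10% propylene glycol/20% PEG400/70% methylcellulose solution. RBC parameters, electrolytes, food consumption, body weight, clinical chemistry and urinary biomarkers recorded.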

[12] = tested on: Rattus norvegicus; assay: Toxicity in Wistar Han rat assessed as changes in body weight at 6 to 60 mg/kg, po bid for 14 days; type: organism-based; parameters: dose 6-60 mg/kg, route oral; conditions: in vivo, 336 h; procedure, shortened: as §1
[13] = tested on: Rattus norvegicus; assay: Toxicity in Wistar Han rat assessed as changes in urinary biomarkers at 6 to 60 mg/kg, po bid for 14 days; type: organism-based, Urine; parameters: dose 6-60 mg/kg, route oral; conditions: in vivo, 336 h; procedure, shortened: as §1
[14] = tested on: Rattus norvegicus; assay: fCmax in Wistar Han rat at 20 mg/kg, po bid for 14 days; type: ADME, organism-based; parameters: dose 20 mg/kg, route oral; conditions: in vivo, 336 h
[15] = Drug coverage index, ratio fCmax in Wistar Han rat at 6 mg/kg, po bid for 14 days to IC50 for LRRK2 […] phosphorylation in Wistar Han rat brain at 6 to 60 mg/kg, po bid for 14 days; type: ADME, organism-based; conditions: in vivo, 336 h
Procedure, shortened: (§2)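 Wistar Han rats (200–300 g, 8–11 weeks old) were dosed by oral gavage twice daily for 14 days. Vehicle was 10% propylene glycol/20% PEG400/70% 9.5% methocellulose.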

[16] = Drug coverage index, ratio fCmax in Wistar Han rat at 60 mg/kg, po bid for 14 days to IC50 for LRRK2 S395 phosphorylation in Wistar Han rat brain at 6 to 60 mg/kg, po bid for 14 days; type: ADME, organism-based; conditions: in vivo, 336 h; procedure, shortened: as §2
[17] = tested on: Rattus norvegicus; assay: fAUC in Wistar Han rat at 6 mg/kg, po bid for 14 days; type: ADME, organism-based; parameters: dose 6 mg/kg, route oral; conditions: in vivo, 336 h
Procedure, shortened: (§3)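 Wistar Han rats dosed orally twice daily in 10% propylene glycol/20% PEG400/methylcellulose vehicle. Unbound plasma exposure measured on days 1 and 11.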

[18] = tested on: Rattus norvegicus; assay: fAUC in Wistar Han rat at 60 mg/kg, po bid for 14 days; type: ADME, organism-based; parameters: dose 60 mg/kg, route oral; conditions: in vivo, 336 h; procedure, shortened: as §3
[19] = tested on: Rattus norvegicus; assay: Drug coverage index, ratio fAUC in Wistar Han rat at 20 mg/kg, po bid for 14 days to IC50 for LRRK2 […] phosphorylation in Wistar Han rat brain at 6 to 60 mg/kg, po bid for 14 days; type: ADME, organism-based; conditions: in vivo, 336 h; procedure, shortened: as §2
[20] = tested on: Rattus norvegicus; assay: Drug coverage index, ratio fAUC in Wistar Han rat at 60 mg/kg, po bid for 14 days to IC50 for LRRK2 […] phosphorylation in Wistar Han rat brain at 6 to 60 mg/kg, po bid for 14 days; type: ADME, organism-based; conditions: in vivo, 336 h; procedure, shortened: as §2
[21] = Apparent permeability from apical to basolateral side by cell based assay; type: physicochemical; conditions: not told
[22] = biological target: T1, Tyrosine-protein kinase JAK1 (Homo sapiens, UniProt P23458); assay: Inhibition of JAK1 (JH1 domain-catalytic) (unknown origin) at 1 uM
[23] = biological target: T1, Tyrosine-protein kinase JAK1; assay: Inhibition of JAK1 (JH2 domain-pseudokinase) (unknown origin) at 1 uM
[24] = biological target: T2, Tyrosine-protein kinase JAK3 (Homo sapiens) (UniProt P52333); assay: Inhibition of JAK3 (JH1 domain-catalytic) (unknown origin) at 1 uM
T2 sequence (whole entry): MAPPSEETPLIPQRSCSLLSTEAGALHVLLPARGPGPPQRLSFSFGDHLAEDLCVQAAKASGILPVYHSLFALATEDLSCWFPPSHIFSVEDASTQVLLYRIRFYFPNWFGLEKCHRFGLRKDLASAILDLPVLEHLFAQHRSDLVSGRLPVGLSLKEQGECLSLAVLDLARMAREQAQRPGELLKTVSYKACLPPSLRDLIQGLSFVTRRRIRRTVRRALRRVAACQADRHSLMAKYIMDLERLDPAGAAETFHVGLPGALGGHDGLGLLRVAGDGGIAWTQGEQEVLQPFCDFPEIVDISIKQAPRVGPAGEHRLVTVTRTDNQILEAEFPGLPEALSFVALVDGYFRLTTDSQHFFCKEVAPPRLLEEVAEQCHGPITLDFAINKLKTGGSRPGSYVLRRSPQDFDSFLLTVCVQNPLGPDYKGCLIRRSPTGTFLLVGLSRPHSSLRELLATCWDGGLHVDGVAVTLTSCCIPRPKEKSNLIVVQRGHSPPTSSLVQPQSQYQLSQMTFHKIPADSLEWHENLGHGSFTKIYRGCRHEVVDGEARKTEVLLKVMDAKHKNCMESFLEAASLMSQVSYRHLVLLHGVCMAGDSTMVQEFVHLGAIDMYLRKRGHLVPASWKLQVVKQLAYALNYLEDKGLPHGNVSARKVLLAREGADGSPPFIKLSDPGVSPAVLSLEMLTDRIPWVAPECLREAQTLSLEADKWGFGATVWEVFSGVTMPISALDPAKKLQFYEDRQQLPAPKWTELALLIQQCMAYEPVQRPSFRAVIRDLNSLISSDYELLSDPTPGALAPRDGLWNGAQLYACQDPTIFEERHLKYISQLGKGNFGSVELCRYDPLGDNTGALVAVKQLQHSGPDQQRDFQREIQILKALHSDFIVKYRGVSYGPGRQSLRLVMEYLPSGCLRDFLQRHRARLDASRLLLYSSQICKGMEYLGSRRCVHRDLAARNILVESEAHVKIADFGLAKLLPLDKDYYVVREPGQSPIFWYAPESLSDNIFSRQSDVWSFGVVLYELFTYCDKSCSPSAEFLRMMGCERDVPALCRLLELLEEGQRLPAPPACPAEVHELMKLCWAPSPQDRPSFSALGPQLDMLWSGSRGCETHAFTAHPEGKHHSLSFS

T1 sequence (P23458 whole entry, the tested form may be a part): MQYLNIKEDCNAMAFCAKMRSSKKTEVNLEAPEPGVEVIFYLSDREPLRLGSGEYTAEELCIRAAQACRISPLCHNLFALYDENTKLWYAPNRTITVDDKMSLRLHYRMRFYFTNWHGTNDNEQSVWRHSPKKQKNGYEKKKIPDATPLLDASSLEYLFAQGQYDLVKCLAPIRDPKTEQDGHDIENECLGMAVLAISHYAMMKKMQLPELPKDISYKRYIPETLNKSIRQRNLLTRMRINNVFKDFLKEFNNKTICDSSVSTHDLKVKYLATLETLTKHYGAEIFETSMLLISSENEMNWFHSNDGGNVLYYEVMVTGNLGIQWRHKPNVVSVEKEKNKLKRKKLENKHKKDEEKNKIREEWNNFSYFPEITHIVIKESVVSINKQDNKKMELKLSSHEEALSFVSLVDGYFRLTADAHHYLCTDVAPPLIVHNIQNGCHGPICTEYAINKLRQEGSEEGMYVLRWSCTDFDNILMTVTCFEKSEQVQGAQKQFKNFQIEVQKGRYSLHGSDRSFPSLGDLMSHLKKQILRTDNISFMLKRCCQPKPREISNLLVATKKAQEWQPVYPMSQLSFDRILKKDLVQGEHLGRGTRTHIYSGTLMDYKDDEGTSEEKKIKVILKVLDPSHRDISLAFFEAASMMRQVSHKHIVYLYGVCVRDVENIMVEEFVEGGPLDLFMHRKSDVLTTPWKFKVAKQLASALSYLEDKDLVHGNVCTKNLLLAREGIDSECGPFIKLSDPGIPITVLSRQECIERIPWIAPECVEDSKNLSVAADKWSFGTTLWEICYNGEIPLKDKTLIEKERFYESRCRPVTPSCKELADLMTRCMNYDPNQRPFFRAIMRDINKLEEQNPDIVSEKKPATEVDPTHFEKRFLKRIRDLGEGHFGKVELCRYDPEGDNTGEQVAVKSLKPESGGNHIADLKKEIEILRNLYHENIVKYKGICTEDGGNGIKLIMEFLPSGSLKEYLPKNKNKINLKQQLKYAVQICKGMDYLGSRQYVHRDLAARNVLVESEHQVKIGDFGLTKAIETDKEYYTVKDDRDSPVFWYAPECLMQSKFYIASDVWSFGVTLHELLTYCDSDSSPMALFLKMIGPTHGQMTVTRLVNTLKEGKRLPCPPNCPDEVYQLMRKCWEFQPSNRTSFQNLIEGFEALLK

Compound: N#Cc1cccc(-c2c[nH]c3ncnc(N4CCOCC4)c23)c1
- Cmax [1]: 181 ng/mL
- Tmax [2]: 0.5 h
- AUC [3]: 629 ng·h/mL
- half-life [4]: 6.22 h
- bioavailability [5]: 41%
- half-life [6]: 2.27 h
- fIC50 [7]: 8 nM
- Activity [8]: Non-toxic
- Activity [9]: Non-toxic
- fIC50 [10]: 15 nM
- Activity [11]: Non-toxic
- Activity [12]: Non-toxic
- Activity [13]: Non-toxic
- fCmax [14]: 380 nM
- Ratio [15]: 6
- Ratio [16]: 70
- fAUC [17]: 0.843 µM·h
- fAUC [18]: 11.17 µM·h
- Ratio [19]: 12
- Ratio [20]: 31
- Papp A→B [21]: 27 ×10⁻⁶ cm/s
- inhibition [22]: inactive
- inhibition [23]: inactive
- inhibition [24]: inactive
